Source: PubChem
Sampled rows, rich in hits. Any-hit rate of the full collection: about 3.2%.
DAX1 inh-1: DAX1 (NR0B1) inhibitors on StAR promoter, primary screen, cell-based, luminescence, SF-1 (NR5A1), full-length DAX-1. HEK293T StAR-luciferase reporter, SF-1/DAX-1 repression relief. inhibition, % at 6.8 µM. hit rate 1.1% among 370,000;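 active means inhibition above the mean over all tested compounds plus 3 SD, cut at about 3.6% in these data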;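 further: 0% = DAX-1 cells with DMSO and 100% = cells lacking DAX-1 with DMSO; higher inhibition means more luminescence from relief of DAX-1 repression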
GASC-1 inh: inhibitors of GASC-1 histone demethylase, primary screen, biochemical, fluorescence, DELFIA europium; Lysine-specific demethylase 4C (Homo sapiens), Q9H3R0; GST-JMJD2C(1-420) H3K9me3 demethylation; inhibition, % at 2.35 µM; hit rate 0.069% among 330,000; AID 2099, 2009;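 active means more than half of a compound's replicate wells show inhibition beyond 50%, single wells judged on their own value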;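 further: signal counts dimethyl H3K9 product captured on neutravidin plate; 0% = median of DMSO wells and 100% = 0.3 times that DMSO median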
Target sequence (Q9H3R0 1-420 limits assumed): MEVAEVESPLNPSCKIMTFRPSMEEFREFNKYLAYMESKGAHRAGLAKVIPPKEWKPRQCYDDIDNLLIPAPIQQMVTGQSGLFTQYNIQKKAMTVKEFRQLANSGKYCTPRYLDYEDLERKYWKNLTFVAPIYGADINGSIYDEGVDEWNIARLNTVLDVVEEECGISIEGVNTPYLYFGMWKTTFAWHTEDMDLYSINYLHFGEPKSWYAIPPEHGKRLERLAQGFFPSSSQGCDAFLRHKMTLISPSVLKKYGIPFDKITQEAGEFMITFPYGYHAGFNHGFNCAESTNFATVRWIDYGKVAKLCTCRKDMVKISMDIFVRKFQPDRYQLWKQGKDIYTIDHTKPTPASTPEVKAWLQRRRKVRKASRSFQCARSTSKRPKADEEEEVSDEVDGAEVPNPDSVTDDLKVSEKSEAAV
NR2E3 ag-1: NR2E3 agonists in two-hybrid cells, primary screen, cell-based, luminescence, CHO-S, Gal4-NCOR/VP16-NR2E3. inhibition of corepressor binding, % at 3.98 µM. hit rate 0.35% among 360,000. luciferase;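 active means inhibition above the mean of all tested compounds plus 3 SD, cut at about 70% in these data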;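 further: 0% = DMSO with NR2E3 transfected cells and 100% = cells lacking NR2E3 construct; higher means lower luciferase signal from less NR2E3 corepressor binding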
NR2E3 ag-2: inhibitors of NR2E3-RetCOR corepressor binding, primary screen, NR2E3 agonist project, biochemical, TR-FRET, GST-NR2E3, biotin-RetCOR | Photoreceptor-specific nuclear receptor (Homo sapiens), Q9Y5X4 | AID 2300, 2010 | inhibition of corepressor binding, % at 4.78 µM | hit rate 0.12% among 320,000 | 1536-well;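 active means percent inhibition above the cutoff of mean plus 3 SD of all tested compounds, set per screening campaign, cut at about 20% in these data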;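 further: 0% = DMSO wells and 100% = biotin wells as full block of FRET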
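Test system: GST-NR2E3 and biotin-RetCOR proteins | Quantity: 1.35 nM GST-tagged NR2E3 final | Medium: Tris pH 7.5 | Also added: 7 nM biotin-RetCOR | Dosing: Compound at 4.8 µM, single dose | Timing: 5 h at 4 °C | Detection: Time-resolved FRET | Read-out basis: Percent inhibition | Benchmarks: Biotin wells as high control, 0.6% DMSO wells as low control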
DAX1 inh-2: DAX1 (NR0B1) inhibitors, primary screen, cell-based, HEK293, Gal4-DAX1, luciferase luminescence; hit rate 0.99% among 340,000; HEK293 Gal4-DAX1 luciferase reporter; inhibition, % at 6.75 µM;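 active means inhibition above the mean over all tested compounds plus 3 SD, cut at about 4.2% in these data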;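 further: 0% = DAX1-transfected cells with DMSO and 100% = empty-vector control cells with DMSO; inhibition shows as a rise in luminescence from relieved DAX1 repression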
Target sequence (P51843 207-470 limits assumed): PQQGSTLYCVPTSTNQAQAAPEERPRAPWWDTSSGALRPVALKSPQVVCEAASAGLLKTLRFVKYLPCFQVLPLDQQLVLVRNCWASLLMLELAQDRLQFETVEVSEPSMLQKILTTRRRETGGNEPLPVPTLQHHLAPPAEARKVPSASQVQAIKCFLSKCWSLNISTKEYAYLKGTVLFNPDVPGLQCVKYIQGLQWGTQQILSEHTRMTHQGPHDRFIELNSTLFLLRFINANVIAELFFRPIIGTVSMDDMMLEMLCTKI
SMARCA2 act: SMARCA2 (BRM) function activators, primary screen, cell-based, luminescence, high throughput; activation, % at 9.1 µM; hit rate 1% among 370,000; MG213 cells, MMTV-luciferase reporter, dexamethasone, overnight; in the data active means activation above about 7.8%;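 further: 0% = vehicle wells and 100% = reference activator wells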
Active calls of the source: *; . = no result shown.

SMILES | DAX1 inh-1 | GASC-1 inh | NR2E3 ag-1 | NR2E3 ag-2 | DAX1 inh-2 | SMARCA2 act
C/C(=N/NC(=O)c1ccccn1)c1ccc(O)cc1 | 5.1* | -10.1 | -131.8 | 3.8 | 4.6* | 4.3
CC(COc1ccc([N+](=O)[O-])cc1Cl)CN1CCC(C(O)(c2ccccc2)c2ccccc2)CC1 (stereo not given) | 0.1 | . | . | . | . | -2.9
CCN(CC)S(=O)(=O)c1cccc(C(=O)NNC(=O)C2=NN(c3ccccc3)C(=O)CC2)c1 | -0.6 | 47.0 | -7.6 | 3.5 | -0.2 | -2.1
CSc1ncnc2c1ncn2CCCN(C)Cc1ccco1 | 0.9 | . | -12.1 | . | 0.1 | -2.8
Cc1ccc(Nc2cc(C)nn2-c2nc(C)cc(C)n2)cc1 | -1.7 | -0.4 | 94.3* | -0.2 | -2.9 | -5.1
CCCCNC(=O)C1(C)CCN1C(=O)c1ccc2c(c1)CCO2 (stereo not given) | -0.4 | . | 11.5 | . | . | -4.1
O=C(Nc1ncccc1O)c1ccc(Oc2ccccc2)cc1 | 3.8* | 11.7 | -7.0 | -0.2 | 1.4 | 2.8
CCOC(=O)c1nc(-c2ccc(OC)c(OC)c2)cnc1C#N | 0.5 | 4.8 | -15.8 | 1.3 | 6.9* | -2.3
COC(=O)[C@]1(CNC(=O)C(F)(F)F)CC(=O)N(C)[C@@H]1c1ccccc1 | 0.3 | . | . | . | . | -0.6
Cc1cccc(C)c1NC(=O)COC(=O)C1C2CC3OC(=O)C1C3C2 (stereo not given) | -0.2 | -9.2 | 3.5 | 1.3 | 5.2* | -1.9
O=C(c1ccc(CSc2nc3ccncc3[nH]2)cc1)N1CCCCCC1 | 1.0 | 3.6 | -70.7 | 0.9 | -3.5 | 4.4
COc1ccc(C2c3c(oc4ccccc4c3=O)C(=O)N2c2ccc(C)cn2)cc1OC (stereo not given) | 1.1 | -10.3 | 12.2 | 1.3 | 5.0* | -2.2
O=C(/C=C/NNC(=O)c1ccccc1)c1ccc([N+](=O)[O-])cc1 | 0.4 | 1.2 | -61.1 | 2.1 | 4.4* | 3.6
COC(=O)c1ccc(NC(=O)c2cc3sccc3n2C)cc1 | 0.4 | -49.4 | -34.1 | -2.2 | 0.6 | 6.2
COc1ccc(CCN2CC(C(=O)Nc3cc(F)ccc3F)CC2=O)cc1OC (stereo not given) | -0.6 | 8.6 | 6.8 | 1.0 | 2.3 | -2.7
Cc1sc2ncnc(NCc3ccco3)c2c1C | -1.6 | 13.2 | 34.0 | -2.3 | -3.1 | 0.5
COc1ccc(NC(=O)c2ccc(OC(F)F)cc2)cc1Cl | 3.7* | -4.3 | -104.4 | -2.5 | 0.5 | 0.9
CC(=O)N1c2ccc(S(=O)(=O)N3CCC(C(=O)Nc4ccccn4)CC3)cc2CC1C (stereo not given) | -1.1 | 4.4 | 5.9 | -0.1 | -0.7 | -4.3
CCc1n[nH]c(=S)n1/N=C/c1ccc2c(c1)OCO2 | 0.1 | 0.3 | -6.1 | -6.3 | 4.8* | 4.2
Cc1cccn2cc(-c3ccc(F)cc3)nc12 | 3.9* | 7.8 | -102.1 | -2.3 | 1.9 | 6.3
CCCN(CC1CC1)C(=O)c1ccc(CNC(=O)c2cccc(Br)c2)cc1 | -1.1 | . | . | . | . | -5.9
C/C(=N\NS(=O)(=O)c1ccc([N+](=O)[O-])cc1)c1ccc(NC(=O)c2ccco2)cc1 | 4.3* | 4.8 | -122.3 | -0.7 | 1.6 | 0.1
CC1Cc2ccccc2N1C(=S)NC(=O)c1cccc(Br)c1 (stereo not given) | -0.9 | -2.1 | 25.9 | -2.3 | 0.7 | -1.9
COc1cc(C(=O)Nc2ccc(S(=O)(=O)Nc3cc(C)nc(C)n3)cc2)cc(OC)c1OC | 0.9 | 19.7 | 13.0 | 1.2 | 6.4* | 1.6
COc1ccc(Nc2cc(C)nc3nc(C)nn23)cc1Cl | -0.7 | -1.9 | -30.0 | 1.6 | 4.6* | 0.7
SMILES | DAX1 inh-1 | GASC-1 inh | NR2E3 ag-1 | NR2E3 ag-2 | DAX1 inh-2 | SMARCA2 act
CC(OC(=O)Cn1[nH]c(=O)c2ccccc2c1=O)C(=O)Nc1cccc(Cl)c1 (stereo not given) | 0.0 | -4.6 | 1.0 | 5.4 | 4.2* | 2.1
COc1cc(/C=C/c2ccc3cccc(O)c3n2)cc(OC)c1OC | -1.2 | -5.3 | -102.9 | -0.9 | -3.4 | -3.9
NC(=O)c1cc2ccc(O)cc2oc1=Nc1ccccc1 | 3.5 | 10.8 | -102.9 | . | -0.5 | 7.9*
Cc1cc(N2CCN(C(=O)Oc3ccc(C(F)(F)F)cc3)CC2)c2ccccc2n1 | -3.2 | . | . | . | . | -4.9
CCOC(=O)CC[C@@]1(C(=O)OCC)C[C@@H](CC(=O)NCc2ccc(C)o2)C(=O)N2CCCC=C21 | 0.2 | . | . | . | . | -3.4
O=C(Nc1ccc(F)c(Cl)c1)c1cc(C2CCCN(C(=O)C3CC3)C2)on1 (stereo not given) | 4.4* | . | -117.1 | . | . | 0.4
COCc1cc(C)nc2sc(C(=O)Nc3cccc(OC)c3)c(N)c12 | 1.1 | 6.0 | -157.1 | 2.2 | 4.9* | 6.3
N/C(=N\c1nc2ccccc2o1)NC(=O)c1ccccc1F | 1.4 | 12.4 | -97.7 | -1.5 | 1.0 | 0.3
O=C(CSc1nnc(-c2cccnc2)o1)Nc1ccc(F)cc1 | 0.9 | . | -24.7 | . | 0.4 | 0.4
N#CCC(=O)N/N=C\c1ccccc1OC/C=C/c1ccccc1 | 4.3* | -3.9 | -64.7 | 3.2 | 2.2 | 0.1
Cc1ccc(S(=O)(=O)N(CC(=O)Nc2ccccc2C(=O)O)c2ccccc2C)cc1 | 0.8 | 10.8 | 1.7 | 2.9 | 1.1 | -3.4
O=C(O)C(Cc1ccnc2ccccc12)=NO | -0.9 | . | 9.8 | . | -0.5 | -3.8
CC[C@]12CCCN3CCc4c(n(c5ccccc45)[C@@](O)(C(=O)OC)C1)[C@@H]32 | 0.8 | . | -17.8 | 0.2 | 5.0* | 1.4
C(=NN1CCCCCC1)c1ccc2c(c1)OCO2 | 0.9 | . | -43.3 | . | 4.3* | 1.3
Cc1ccnc(NC(=S)NC(=O)c2ccco2)c1 | 2.7 | -1.9 | -123.9 | -1.0 | 2.0 | 7.2
O=C(Cn1c(=O)oc2ccccc21)N1CCN(c2ccccc2)CC1 | 0.2 | 22.1 | 10.7 | 1.3 | -0.5 | -3.9
c1ccc(-n2c(SCc3cccc4ccccc34)nnc2-c2ccncc2)cc1 | -1.6 | . | . | . | . | -4.3
CCOc1ccc(NC(=O)Nc2cc(OCC(F)(F)F)cc(OCC(F)(F)F)c2)cc1 | 0.2 | 1.2 | 5.4 | 0.0 | 1.1 | -0.5
Cn1cc(NC(=O)OCc2ccc(Cl)cc2)c(C(F)(F)F)n1 | 3.7* | 5.7 | 20.2 | 1.0 | 1.0 | 1.9
c1ccc(-c2nn3c(-c4ccccc4)nnc3o2)cc1 | 0.2 | . | 10.7 | . | 0.6 | -0.3
